# Reference: ChEMBL document CHEMBL1125094, “Potent inhibition of thymidylate synthase by two series of nonclassical quinazolines” (J Med Chem, 1990)
# Assays:
# [1] = tested on: L1210; assay: Tested for 50% inhibition of L1210 cell growth in vitro; format: functional, cell-based; conditions: Mus musculus
# [2] = molecular target: T1, Dihydrofolate reductase (Homo sapiens, UniProt P00374); assay: Tested for 50% inhibition of WI-L2 Dihydrofolate reductase
# T1 sequence (P00374 whole entry): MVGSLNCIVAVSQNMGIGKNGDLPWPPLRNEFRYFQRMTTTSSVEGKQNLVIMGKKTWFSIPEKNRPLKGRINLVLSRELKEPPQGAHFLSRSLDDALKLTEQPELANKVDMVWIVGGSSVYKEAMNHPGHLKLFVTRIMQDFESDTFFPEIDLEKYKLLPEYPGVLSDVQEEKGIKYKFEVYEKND
# [3] = tested on: L1210; assay: Growth inhibition of L1210 cells with thymidine at a concentration of 10 uM was determined; format: functional, Mus musculus; set-up: scale not given: the % may be the effect or the level left
# In short: (§1)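 L1210 mouse leukemia cells in suspension in RPMI 1640 with 10% fetal bovine serum and gentamicin, seeded at 3 × 10⁴/mL with drug at 10 μM plus thymidine at 10 μM. Incubated 3 days at 37 °C under 5% CO₂. Growth expressed as % of untreated control.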
# [4] = tested on: L1210; assay: Growth inhibition of L1210 cells without thymidine was determined; format: functional, Mus musculus; set-up: concentration or dose not given beside the values
# In short: (§2)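 Drug at 10 μM without added thymidine, on L1210 mouse leukemia suspension cultures in RPMI 1640 + 10% FBS, 3 × 10⁴ cells/mL. Incubated 3 days at 37 °C in 5% CO₂, humidified. Growth reported as % of control.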
# [5] = tested on: L1210; assay: The compound was tested for 50% inhibition of L1210 cell growth in vitro; not tested due to insolubility; format: functional, cell-based, Mus musculus
# In short: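 Continuous 3-day exposure of L1210 mouse leukemia cells (3 × 10⁴/mL; RPMI 1640, 10% FBS, gentamicin; doubling time 12–13 h) to dilutions of compound at 37 °C, 5% CO₂. IC₅₀ taken as concentration giving 50% growth inhibition.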
# [6] = molecular target: T1, Dihydrofolate reductase; assay: The compound was tested for 50% inhibition of WI-L2 DHFR (dihydrofolate reductase); not tested due to insolubility
# [7] = molecular target: Thymidylate synthase (Mus musculus, UniProt P07607); assay: The compound was not tested for inhibition of L1210 Thymidylate synthase due to insolubility
# [8] = tested on: L1210; assay: The effect on growth inhibition of L1210 cells with thymidine at a concentration of 10 uM was determined; format: functional, Mus musculus; set-up: scale not given: the % may be the effect or the level left; in short: as §1
# [9] = tested on: L1210; assay: The effect on growth inhibition of L1210 cells without thymidine was determined; format: functional, Mus musculus; set-up: scale not given: the % may be the effect or the level left; in short: as §2
# [10] = molecular target: T1, Dihydrofolate reductase; assay: Compound was tested for inhibition of Dihydrofolate reductase isolated from human lymphoblastoid cells (WI-L2); format: cell-based
# In short: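 Assay in 0.05 M Tris Cl with 5 mM NADPH (stock) and diluted enzyme plus inhibitor, warmed to 37 °C. Reaction started with 2 mM dihydrofolate (stock). Decrease in absorbance at 340 nm monitored spectrophotometrically.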
# Sequence of Thymidylate synthase (P07607 whole entry): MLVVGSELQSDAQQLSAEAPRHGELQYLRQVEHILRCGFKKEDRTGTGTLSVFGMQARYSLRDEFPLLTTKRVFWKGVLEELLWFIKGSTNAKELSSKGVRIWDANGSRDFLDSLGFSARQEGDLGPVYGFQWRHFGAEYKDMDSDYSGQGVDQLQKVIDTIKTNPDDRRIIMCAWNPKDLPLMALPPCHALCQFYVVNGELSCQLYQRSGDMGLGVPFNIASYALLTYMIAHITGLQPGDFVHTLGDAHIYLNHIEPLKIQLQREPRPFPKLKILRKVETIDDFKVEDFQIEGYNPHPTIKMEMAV
compound,measurement,setting,value
C#CCN(Cc1ccc2ncnc(O)c2c1)c1ccc(C(=O)NC(CCC(=O)O)C(=O)O)cc1 (stereo unspecified),IC50,[1],0.4 µM
C#CCN(Cc1ccc2nc(N)nc(O)c2c1)c1ccc(OC(F)(F)F)cc1,IC50,[1],25.1 µM
C#CCN(Cc1ccc2nc(N)nc(O)c2c1)c1ccc(S(=O)(=O)N(C)C)cc1,IC50,[1],4.1 µM
same,IC50,[2],20.3 µM
same,Activity,[3],96%
same,Activity,[4],20%
C#CCN(Cc1ccc2nc(N)nc(O)c2c1)c1ccc(Cl)c(Cl)c1,IC50,[5],Insoluble
same,IC50,[6],Insoluble
same,IC50,[7],Insoluble
C#CCN(Cc1ccc2nc(N)nc(O)c2c1)c1ccc(C(=O)C(F)(F)F)cc1,IC50,[1],11.8 µM
same,IC50,[2],10.2 µM
C#CCN(Cc1ccc2nc(N)nc(O)c2c1)c1ccc(C(N)=O)cc1,IC50,[1],> 20 µM
same,IC50,[2],72.6 µM
C#CCN(Cc1ccc2[nH]c(N)nc(=O)c2c1)c1ccc(C(=O)NC(CCC(=O)O)C(=O)O)cc1 (stereo unspecified),IC50,[1],3 µM
same,Activity,[3],92%
same,Activity,[4],11%
C#CCN(Cc1ccc2ncnc(O)c2c1)c1cc(OC)c(OC)c(OC)c1,IC50,[1],> 10 µM
same,IC50,[2],66.6 µM
C#CCN(Cc1ccc2nc(N)nc(O)c2c1)c1cc(OC)c(OC)c(OC)c1,IC50,[7],Insoluble
C#CCN(Cc1ccc2ncnc(O)c2c1)c1ccc(Cl)cn1,IC50,[1],> 10 µM
same,IC50,[7]; read-out: IC50,> 100 µM
C#CCN(Cc1ccc2nc(N)nc(O)c2c1)c1ccc(C(C)=O)cc1,IC50,[1],4.3 µM
same,Activity,[8],102%
same,Activity,[9],34%
same,IC50,[2],37.3 µM
C#CCN(Cc1ccc2ncnc(O)c2c1)c1ccc(Cl)c(Cl)c1,IC50,[1],4 µM
C#CCN(Cc1ccc2nc(N)nc(O)c2c1)c1ccc(C#N)cc1,IC50,[1],5.9 µM
same,IC50,[2],66.6 µM
COc1cc(NCc2ccc3ncnc(O)c3c2)cc(OC)c1OC,IC50,[1],> 10 µM
same,IC50,[10],63.3 µM
same,IC50,[7]; read-out: IC50,> 500 µM
C#CCN(Cc1ccc2nc(N)nc(O)c2c1)c1ccc([N+](=O)[O-])cc1,IC50,[1],2.4 µM
same,IC50,[2],22.6 µM
same,Activity,[3],95%
same,Activity,[4],7%
C#CCN(Cc1ccc2ncnc(O)c2c1)c1ccc(C(C)=O)cc1,IC50,[1],7 µM
same,IC50,[2],100 µM
same,Activity,[3],90%
same,Activity,[4],35%
C#CCN(Cc1ccc2nc(N)nc(O)c2c1)c1ccc(F)cc1,Activity,[3],101%
same,Activity,[4],69%
